Assay results taken from ChEMBL document CHEMBL4325864, “Discovery of new potent protein arginine methyltransferase 5 (PRMT5) inhibitors by assembly of key pharmacophores from known inhibitors” (Bioorg Med Chem Lett, 2018).
pIC50: −log10 of the molar value.

What was measured:
[1] = biological target: T1, Protein arginine N-methyltransferase 5 (Homo sapiens, UniProt O14744); test: Inhibition of PRMT5 (unknown origin)
[2] = biological target: PRMT5/MEP50 complex (Homo sapiens, UniProt O14744); test: Inhibition of recombinant human N-terminal FLAG-tagged PRMT5 (2 to end residues) /human N-terminal His-tagged MEP50 (2 to end residues) expressed in HEK293F cells pretreated for 15 mins followed by substrate and [3H]-SAM addition measured after 60 mins by scintillation proximity assay; assay type: cell-based
Chain of PRMT5/MEP50 complex (O14744 whole entry): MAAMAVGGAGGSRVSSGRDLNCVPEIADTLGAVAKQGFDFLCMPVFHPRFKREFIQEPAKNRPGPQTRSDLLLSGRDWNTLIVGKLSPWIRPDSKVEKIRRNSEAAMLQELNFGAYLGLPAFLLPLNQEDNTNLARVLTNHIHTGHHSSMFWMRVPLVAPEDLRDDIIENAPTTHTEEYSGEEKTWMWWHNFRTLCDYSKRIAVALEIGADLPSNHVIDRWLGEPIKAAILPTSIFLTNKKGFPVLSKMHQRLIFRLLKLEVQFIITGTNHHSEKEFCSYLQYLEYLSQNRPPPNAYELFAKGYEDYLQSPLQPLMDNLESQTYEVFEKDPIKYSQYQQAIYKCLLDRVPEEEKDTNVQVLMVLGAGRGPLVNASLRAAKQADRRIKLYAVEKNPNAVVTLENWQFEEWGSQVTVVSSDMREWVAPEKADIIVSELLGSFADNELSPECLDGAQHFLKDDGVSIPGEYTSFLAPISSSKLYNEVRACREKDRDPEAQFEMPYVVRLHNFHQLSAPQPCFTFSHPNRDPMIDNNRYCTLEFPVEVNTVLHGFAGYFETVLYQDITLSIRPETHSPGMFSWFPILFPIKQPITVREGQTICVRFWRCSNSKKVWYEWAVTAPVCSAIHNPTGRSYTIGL
Chain of PRMT5/MEP50 complex (Q9BQA1 whole entry, further chain): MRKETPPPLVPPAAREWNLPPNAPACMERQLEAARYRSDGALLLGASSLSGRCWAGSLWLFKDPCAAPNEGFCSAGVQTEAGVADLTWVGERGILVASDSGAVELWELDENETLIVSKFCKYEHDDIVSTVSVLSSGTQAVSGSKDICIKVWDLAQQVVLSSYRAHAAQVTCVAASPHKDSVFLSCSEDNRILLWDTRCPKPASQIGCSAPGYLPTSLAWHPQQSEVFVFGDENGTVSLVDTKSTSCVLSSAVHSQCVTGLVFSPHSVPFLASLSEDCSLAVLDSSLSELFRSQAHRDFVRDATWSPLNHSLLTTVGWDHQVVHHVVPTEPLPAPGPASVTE
Method in brief: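 PRMT5 enzymatic inhibition measured by radiometric scintillation proximity assay; IC50 determined.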

[3] = biological target: T1, Protein arginine N-methyltransferase 5; test: Inhibition of full-length N-terminal FLAG-tagged PRMT5 (unknown origin) (1 to 637 residues) expressed in baculovirus infected Sf9 insect cells using histone H4 as peptide after 5 hrs in presence of [H3]AdoMet by scintillation proximity assay
[4] = biological target: T1, Protein arginine N-methyltransferase 5; test: Inhibition of PRMT5 in human KARPAS422 cells assessed as decrease in symmetric arginine dimethylation of SmD3 after 4 days by Western blot analysis; assay type: cell-based; conditions: in the assay text read “after 72 h” for “after 4 days”
Method in brief: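 KARPAS-422 and SU-DHL-4 cells treated across a concentration range; symmetric arginine dimethylation of SmD3 detected by Western blot with symmetric dimethyl arginine (SDMA) antibody.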

T1 sequence (O14744 whole entry): as the sequence (O14744 whole entry) above

| Compound | pIC50 [2] | also measured |
| --- | --- | --- |
| O=C(NC[C@H]1C[C@@H]2CC[N@@]1C[C@@H]2CN1CCC(Cc2ccccc2)CC1)c1ccc2c(c1)OCO2 |  | pIC50 [1]: 5.82 |
| O=C(CCN1CCc2ccccc2C1)Nc1ccccc1 | < 4.00 |  |
| COc1ccc(NC(=O)CCN2CCc3ccccc3C2)cc1 | < 4.00 |  |
| Nc1ncnc2c1ncn2[C@@H]1O[C@H](C[C@@H](N)CC[C@H](N)C(=O)O)[C@@H](O)[C@H]1O [SINEFUNGIN] |  | pIC50 [3]: 5.07 |
| N#Cc1ccccc1NC(=O)CCN1CCc2ccccc2C1 | 4.59 |  |
| O=C(NC[C@H](O)CN1CCc2ccccc2C1)c1cc(NC2COC2)ncn1 |  | inhibition [4]: Dose-dependent effect |
| CCOC(=O)c1ccc(NC(=O)CCN2CCc3ccccc3C2)cc1 | < 4.00 |  |
| O=C(CCN1CCc2ccccc2C1)Nc1cccc(F)c1 | 4.34 |  |
| O=C(CCN1CCc2ccccc2C1)Nc1cccc(Cl)c1 | 4.38 |  |
| CC(=O)c1cccc(NC(=O)CCN2CCc3ccccc3C2)c1 | 4.28 |  |
| COC(=O)c1ccccc1NC(=O)CCN1CCc2ccccc2C1 | 4.50 |  |
| Cc1ccc(NC(=O)CCN2CCc3ccccc3C2)c([N+](=O)[O-])c1 | < 4.00 |  |
| O=C(CCN1CCc2ccccc2C1)Nc1cccc2ccccc12 | < 4.00 |  |
